Measurements as given in ChEMBL document CHEMBL4428067, “Drug Discovery against Psoriasis: Identification of a New Potent FMS-like Tyrosine Kinase 3 (FLT3) Inhibitor, 1-(4-((1H-Pyrazolo[3,4-d]pyrimidin-4-yl)oxy)-3-fluorophenyl)-3-(5-(tert-butyl)isoxazol-3-yl)urea, That Showed Potent Activity in a Psoriatic Animal Model” (J Med Chem, 2016).
The source made the active and inactive calls. The calls are words filed in the database; no cut-off is given here.

Experiments:
[1] = species on record: Mus musculus; experiment: Antipsoriatic activity in K14-VEGF transgenic mouse model of psoriasis assessed as lower left quadrant FLT3+/CD11c+/B220+ pDC cells in psoriatic plaque lesion at 0.05% applied tropically over lesion for continuous 29 days by flow cytometric analysis (reference value: 4.97%); type: functional
[2] = species on record: Mus musculus; experiment: Antipsoriatic activity in K14-VEGF transgenic mouse model of psoriasis assessed as lower left quadrant DC cells expressing FLT3 and CD11c in psoriatic plaque lesion at 0.05% applied tropically over lesion for continuous 29 days by flow cytometric analysis (reference value: 72.7%); type: functional
[3] = species on record: Mus musculus; experiment: Antipsoriatic activity in K14-VEGF transgenic mouse model of psoriasis assessed as decrease in CD54 expression in psoriatic lesion at 0.05% applied tropically over lesion for continuous 29 days by immunohistochemical analysis relative to vehicle control; type: functional; design: scale not given: the % may be the effect or the level left
In short: (§1)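 K14-VEGF mice were treated topically with 0.05% cream or vehicle for 29 days, n=3 per group. Ear skin was paraffin-embedded, cut into 4-µm sections and immunostained. Staining was quantified in 5 random fields, reported as mean ± SD.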

[4] = species on record: Mus musculus; experiment: Antipsoriatic activity in K14-VEGF transgenic mouse model of psoriasis assessed as decrease in VEGF expression in psoriatic lesion at 0.05% applied tropically over lesion for continuous 29 days by immunohistochemical analysis relative to vehicle control; type: functional; design: scale not given: the % may be the effect or the level left; in short: as §1
[5] = species on record: Mus musculus; experiment: Antipsoriatic activity in K14-VEGF transgenic mouse model of psoriasis assessed as reduction in Baker scores at 0.05% applied tropically over lesion for continuous 29 days by H and E staining method relative to vehicle control; type: functional, organism-based
In short: (§2)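 Homozygous K14-VEGF mice, 3–4 months old, with moderate to serious psoriasis; n=3 per group. Cream with 0.05% compound or vehicle cream smeared on lesions. Head and neck tissue sections taken after 29 days of treatment and HE-stained. Baker pathological score from 5 random fields, given as mean and SD. Epidermal thickness from 8 random fields, given as mean ± SEM.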

[6] = species on record: Mus musculus; experiment: Antipsoriatic activity in K14-VEGF transgenic mouse model of psoriasis assessed as reduction in epidermal thickness at 0.05% applied tropically over lesion for continuous 29 days by H and E staining method relative to vehicle control; type: functional, organism-based; in short: as §2
[7] = species on record: Mus musculus; experiment: Antipsoriatic activity in K14-VEGF transgenic mouse model of psoriasis assessed as decrease in CD8 expression in psoriatic lesion at 0.05% applied tropically over lesion for continuous 29 days by immunohistochemical analysis relative to vehicle control; type: functional; design: scale not given: the % may be the effect or the level left; in short: as §1
[8] = species on record: Mus musculus; experiment: Antipsoriatic activity in K14-VEGF transgenic mouse model of psoriasis assessed as upper left quadrant DC cells expressing FLT3 and CD11c in psoriatic plaque lesion at 0.05% applied tropically over lesion for continuous 29 days by flow cytometric analysis (reference value: 9.62%); type: functional
[9] = species on record: Mus musculus; experiment: Antipsoriatic activity in K14-VEGF transgenic mouse model of psoriasis assessed as upper left quadrant DC cells expressing FLT3 and CD11c in psoriatic plaque lesion at 0.05% applied tropically over lesion for continuous 29 days by flow cytometric analysis (reference value: 8.83%); type: functional

CC(C)(C)c1cc(NC(=O)Nc2ccc(Oc3ncnc4[nH]ncc34)c(F)c2)no1
Activity [1]: 11% | Activity [2]: 89.5% | Activity [3]: 87% | Activity [4]: 90% | Activity [5]: Active | Activity [6]: Active | Activity [7]: 79% | Activity [8]: 3.22% | Activity [9]: 5.18%
